Measurements as given in PMC9444296 (Investigative Radiology, 2022).
Entries after “also recorded” stand apart in the source; their conditions may differ.

Assays:
bone marrow of ICR mice = assay: Micronucleus assay in ICR mice; type: in vivo, mouse; settings: ICR mice, 1.39, 0.70, and 0.35 mmol/kg/d for 2 days
Procedure, shortened: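 Male ICR mice, 32 in total, were dosed once daily for 2 days: vehicle, 500 or 1000 mg/kg/d (6 per group) or 2000 mg/kg/d (8 mice). Cyclophosphamide monohydrate served as positive control. Bone marrow was collected about 22.5 h after the final dose and scored for micronuclei and for polychromatic to total erythrocytes.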

[1] = Plasma protein binding, human plasma; type: in vitro ADME; settings: 37°C, 3 min, 10 kDa ultrafiltration, Gd by ICP-OES, n = 4
Procedure, shortened: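 Test compound at 50, 80 or 110 μM was incubated with human, dog or rat plasma (alongside HSA 40 mg/mL and PBS) at 37°C for 3 min. Mixtures were kept overnight and centrifuged to remove insolubles. Gd was measured by ICP-OES, and the binding ratio was taken as bound over total concentration.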

[2] = test system: 78 common biological targets; assay: SAFETYscan 78-target panel; type: biochemical; settings: 0.005 to 100 μM
MATE2K = MATE2K (Homo sapiens, UniProt Q86VL8); assay: MATE2K inhibition, HEK293 cells; type: in vitro ADME; settings: 1, 5, 10, 50, and 100 μM
BCRP = BCRP (Homo sapiens, UniProt Q9UNQ0); assay: BCRP inhibition, membrane vesicles; type: in vitro ADME; settings: 1, 5, 10, 50, and 100 μM
OAT3 = OAT3 (Homo sapiens, UniProt Q8TCC7); assay: OAT3 inhibition, HEK293 cells; type: in vitro ADME; settings: 1, 5, 10, 50, and 100 μM
OCT2 = OCT2 (Homo sapiens, UniProt O15244); assay: OCT2 inhibition, HEK293 cells; type: in vitro ADME; settings: 1, 5, 10, 50, and 100 μM
[3] = Biodistribution in SD rats; type: in vivo, rat; settings: for AUC(0–48h) / AUCINF / Cmax / Gd concentration in the brain: SD rat; for AUC(0–48h) / AUCINF / Cmax: 0.1 mmol/kg single IV, Gd by ICP-MS; for Gd concentration in the brain: 0.1 mmol/kg IV, ICP-MS (LLOQ 0.1 μg/g)
Procedure, shortened: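 Rats, 30 in total (3/sex/group), received a single IV injection of 0.1 mmol/kg. Blood and tissues were taken predose and at 10 and 30 min and 2, 6 and 48 h. Gd was measured by ICP-MS, and parameters came from noncompartmental analysis.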

OATP1B3 = OATP1B3 (Homo sapiens, UniProt Q9NPD5); assay: OATP1B3 inhibition, HEK293 cells; type: in vitro ADME; settings: 1, 5, 10, 50, and 100 μM
[4] = Plasma stability, human plasma; type: in vitro ADME; settings: 0.5 mM, 37°C, HPLC; for average remaining percentage of intact MT218: n = 2
Procedure, shortened: (§1)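 Test compound at 0.5 mM was incubated in human, rat or dog plasma at 37°C for up to 48 h, with PBS as control. Samples were mixed with methanol, centrifuged, and the intact compound was quantified by analytical reversed-phase (C18) HPLC.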

[5] = Metabolic stability in CD1 mouse hepatocytes; type: in vitro ADME; settings: 2 hours of incubation, LC-MS/MS
SD rats = assay: Single and repeated dose toxicity and toxicokinetics in SD rats; type: in vivo, rat; settings: for NOAEL: SD rats; for accumulation ratio AUC0–24h (D14)/AUC0–24h (D1) of Gd: 14 days
Procedure, shortened: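 GLP study in SD rats aged 6–7 weeks (M 200–246 g, F 175–224 g). […] Clinical observation, organ weights and macro/microscopic histopathology were done. Plasma exposure (AUC0–24h, C0) was taken on D1 and D14, with accumulation ratio AUC0–24h(D14)/AUC0–24h(D1) of Gd.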

[6] = Metabolic stability in beagle dog hepatocytes; type: in vitro ADME; settings: 2 hours of incubation, LC-MS/MS
[7] = Plasma stability, dog plasma; type: in vitro ADME; settings: 0.5 mM, 37°C, HPLC; for average remaining percentage of intact MT218: n = 2
Procedure, shortened: as §1

Sequence of BCRP (Q9UNQ0 whole entry): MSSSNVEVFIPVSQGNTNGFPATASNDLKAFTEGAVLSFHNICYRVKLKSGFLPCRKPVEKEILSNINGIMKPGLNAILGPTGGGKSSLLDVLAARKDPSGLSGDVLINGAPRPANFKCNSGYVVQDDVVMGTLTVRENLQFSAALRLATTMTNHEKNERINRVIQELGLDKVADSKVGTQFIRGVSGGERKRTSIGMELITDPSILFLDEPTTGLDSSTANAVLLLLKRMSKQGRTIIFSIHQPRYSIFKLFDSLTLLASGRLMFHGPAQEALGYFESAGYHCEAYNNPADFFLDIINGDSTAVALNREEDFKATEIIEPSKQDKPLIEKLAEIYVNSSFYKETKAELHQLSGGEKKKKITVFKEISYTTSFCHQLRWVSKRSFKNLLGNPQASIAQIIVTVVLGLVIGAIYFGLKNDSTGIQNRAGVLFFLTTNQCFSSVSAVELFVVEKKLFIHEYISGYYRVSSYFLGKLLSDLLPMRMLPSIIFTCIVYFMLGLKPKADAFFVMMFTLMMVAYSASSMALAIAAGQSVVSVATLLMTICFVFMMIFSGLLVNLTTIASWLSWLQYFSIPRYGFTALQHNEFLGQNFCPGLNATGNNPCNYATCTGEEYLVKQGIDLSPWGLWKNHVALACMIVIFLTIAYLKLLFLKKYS
Sequence of MATE2K (Q86VL8 1-566 isoform Q86VL8-3): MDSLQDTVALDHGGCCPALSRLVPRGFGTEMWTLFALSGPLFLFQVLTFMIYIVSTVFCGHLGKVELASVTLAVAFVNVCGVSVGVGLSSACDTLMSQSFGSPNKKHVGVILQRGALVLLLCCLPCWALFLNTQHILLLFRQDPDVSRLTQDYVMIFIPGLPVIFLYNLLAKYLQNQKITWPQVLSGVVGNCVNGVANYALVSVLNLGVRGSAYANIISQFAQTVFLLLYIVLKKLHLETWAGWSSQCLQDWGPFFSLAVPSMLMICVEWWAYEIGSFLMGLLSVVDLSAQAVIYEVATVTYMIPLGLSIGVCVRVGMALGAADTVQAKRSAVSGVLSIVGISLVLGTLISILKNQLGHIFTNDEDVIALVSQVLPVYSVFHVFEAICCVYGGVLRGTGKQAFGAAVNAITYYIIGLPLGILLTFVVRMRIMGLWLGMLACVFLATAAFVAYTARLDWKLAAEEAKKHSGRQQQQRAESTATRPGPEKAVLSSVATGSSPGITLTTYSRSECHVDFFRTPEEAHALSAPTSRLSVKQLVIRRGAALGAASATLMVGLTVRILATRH
Sequence of OATP1B3 (Q9NPD5 whole entry): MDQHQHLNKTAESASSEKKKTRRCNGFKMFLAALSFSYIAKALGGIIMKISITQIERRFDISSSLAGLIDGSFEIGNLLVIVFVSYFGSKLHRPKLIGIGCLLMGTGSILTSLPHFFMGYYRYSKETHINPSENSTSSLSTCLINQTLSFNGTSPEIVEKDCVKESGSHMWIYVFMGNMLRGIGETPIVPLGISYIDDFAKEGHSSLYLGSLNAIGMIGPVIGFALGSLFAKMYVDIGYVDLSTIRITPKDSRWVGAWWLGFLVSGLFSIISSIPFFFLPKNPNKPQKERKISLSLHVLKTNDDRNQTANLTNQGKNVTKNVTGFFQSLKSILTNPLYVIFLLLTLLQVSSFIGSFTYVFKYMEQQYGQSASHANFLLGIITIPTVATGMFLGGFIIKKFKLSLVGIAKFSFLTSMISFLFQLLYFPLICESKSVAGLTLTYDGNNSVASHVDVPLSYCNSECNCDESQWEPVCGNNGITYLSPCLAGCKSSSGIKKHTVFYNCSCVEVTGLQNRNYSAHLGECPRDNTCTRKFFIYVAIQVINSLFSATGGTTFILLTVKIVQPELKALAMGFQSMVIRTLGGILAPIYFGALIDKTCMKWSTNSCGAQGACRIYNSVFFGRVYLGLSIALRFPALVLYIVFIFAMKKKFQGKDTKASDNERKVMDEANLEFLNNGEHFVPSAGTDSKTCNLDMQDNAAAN
Sequence of OAT3 (Q8TCC7 whole entry): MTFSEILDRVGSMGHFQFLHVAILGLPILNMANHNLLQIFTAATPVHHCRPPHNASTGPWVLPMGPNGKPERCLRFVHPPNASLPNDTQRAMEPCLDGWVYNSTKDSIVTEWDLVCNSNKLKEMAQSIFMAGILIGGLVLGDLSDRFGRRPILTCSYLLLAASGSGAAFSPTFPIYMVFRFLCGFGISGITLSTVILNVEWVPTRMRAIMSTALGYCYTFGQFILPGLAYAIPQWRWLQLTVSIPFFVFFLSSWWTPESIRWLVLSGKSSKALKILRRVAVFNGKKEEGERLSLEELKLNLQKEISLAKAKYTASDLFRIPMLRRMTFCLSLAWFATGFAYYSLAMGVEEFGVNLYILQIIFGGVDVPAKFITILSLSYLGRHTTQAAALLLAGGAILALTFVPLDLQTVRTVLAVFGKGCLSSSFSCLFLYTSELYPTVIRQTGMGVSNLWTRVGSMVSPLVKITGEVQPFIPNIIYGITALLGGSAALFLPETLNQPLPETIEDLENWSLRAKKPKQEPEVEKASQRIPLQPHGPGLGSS
Sequence of OCT2 (O15244 whole entry): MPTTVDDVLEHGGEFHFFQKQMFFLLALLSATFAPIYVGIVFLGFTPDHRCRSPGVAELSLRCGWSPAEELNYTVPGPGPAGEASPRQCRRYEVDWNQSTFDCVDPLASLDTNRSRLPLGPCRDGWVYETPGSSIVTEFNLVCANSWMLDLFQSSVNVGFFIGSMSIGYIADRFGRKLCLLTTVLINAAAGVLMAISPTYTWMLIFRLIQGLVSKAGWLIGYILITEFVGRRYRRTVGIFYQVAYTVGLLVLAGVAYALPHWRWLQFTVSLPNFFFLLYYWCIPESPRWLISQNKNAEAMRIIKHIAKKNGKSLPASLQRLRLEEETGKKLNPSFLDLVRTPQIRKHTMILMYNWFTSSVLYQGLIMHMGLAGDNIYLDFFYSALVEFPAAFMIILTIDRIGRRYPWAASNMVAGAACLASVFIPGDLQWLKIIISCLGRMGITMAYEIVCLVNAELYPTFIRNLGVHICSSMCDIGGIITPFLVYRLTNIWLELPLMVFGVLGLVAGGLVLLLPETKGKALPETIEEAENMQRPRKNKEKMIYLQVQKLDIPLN

ZD2-N3-Gd(HP-DO3A) [MT218]
incidence of micronuclei vs vehicle control (bone marrow of ICR mice): no significant increase
ratio of polychromatic erythrocytes to total erythrocytes (bone marrow of ICR mice): no significant decrease
mRNA expression level of CYP1A2 vs vehicle controls (CYP1A2; 100 μM, human hepatocytes, 1 of the 3 lots of cells): 2.10 fold
induction on enzyme activity of CYP1A2 (CYP1A2; human primary hepatocytes, 1, 10, and 100 μM): no induction
binding ratio to plasma proteins ([1]; 50 μM): 47.31%
binding ratio to plasma proteins ([1]; 80 μM): 45.15%
binding ratio to plasma proteins ([1]; 110 μM): 40.50%
target-specific secondary pharmacologic activity [2]: did not exhibit any notable target-specific secondary pharmacologic activity
inhibition of MATE2K transporter activity (MATE2K): no inhibition potential
inhibition of BCRP transporter activity (BCRP): no inhibition potential
inhibition of OAT3 transporter activity (OAT3): no inhibition potential
inhibition of OCT2 transporter activity (OCT2): no inhibition potential
AUC(0–48h) ([3]; Brain): 0.86 µg·h/g
AUCINF ([3]; Brain): 0.87 µg·h/g
Cmax ([3]; Brain): 1.10 µg/g
AUC(0–48h) ([3]; Fat): 3.18 µg·h/g
AUCINF ([3]; Fat): 3.23 µg·h/g
Cmax ([3]; Fat): 4.07 µg/g
AUC(0–48h) ([3]; Gonads): 11.78 µg·h/g
AUCINF ([3]; Gonads): 17.48 µg·h/g
Cmax ([3]; Gonads): 7.22 µg/g
AUC(0–48h) ([3]; Heart): 7.15 µg·h/g
AUCINF ([3]; Heart): 7.56 µg·h/g
Cmax ([3]; Heart): 7.54 µg/g
AUC(0–48h) ([3]; Kidney): 481.54 µg·h/g
AUCINF ([3]; Kidney): 2936.07 µg·h/g
Cmax ([3]; Kidney): 74.89 µg/g
AUC(0–48h) ([3]; Liver): 17.22 µg·h/g
AUCINF ([3]; Liver): 27.86 µg·h/g
Cmax ([3]; Liver): 4.73 µg/g
AUC(0–48h) ([3]; Lung): 17.81 µg·h/g
AUCINF ([3]; Lung): 19.50 µg·h/g
Cmax ([3]; Lung): 14.28 µg/g
AUC(0–48h) ([3]; Lymph nodes): 27.63 µg·h/g
AUCINF ([3]; Lymph nodes): 51.39 µg·h/g
Cmax ([3]; Lymph nodes): 12.53 µg/g
AUC(0–48h) ([3]; Muscle): 4.27 µg·h/g
AUCINF ([3]; Muscle): 4.29 µg·h/g
Cmax ([3]; Muscle): 5.51 µg/g
AUC(0–48h) ([3]; Plasma): 34060 ng·h/mL
AUCINF ([3]; Plasma): 34180 ng·h/mL
Cmax ([3]; Plasma): 44960 ng/mL
AUC(0–48h) ([3]; Prostate): 12.05 µg·h/g
AUCINF ([3]; Prostate): 13.12 µg·h/g
Cmax ([3]; Prostate): 6.05 µg/g
Gd concentration in the brain ([3]; 2 hours post-injection): reached LLOQ
Gd concentration in the brain ([3]; 6 hours post-injection): No detectable Gd deposition; also recorded: undetectable
AUC(0–48h) ([3]; Skeleton): 11.83 µg·h/g
AUCINF ([3]; Skeleton): 12.16 µg·h/g
Cmax ([3]; Skeleton): 4.58 µg/g
AUC(0–48h) ([3]; Skin): 28.54 µg·h/g
AUCINF ([3]; Skin): 30.96 µg·h/g
Cmax ([3]; Skin): 17.21 µg/g
AUC(0–48h) ([3]; Small intestine): 13.99 µg·h/g
AUCINF ([3]; Small intestine): 19.76 µg·h/g
Cmax ([3]; Small intestine): 6.44 µg/g
AUC(0–48h) ([3]; Spleen): 15.18 µg·h/g
AUCINF ([3]; Spleen): 35.21 µg·h/g
Cmax ([3]; Spleen): 4.14 µg/g
AUC(0–48h) ([3]; Stomach): 12.99 µg·h/g
AUCINF ([3]; Stomach): 15.13 µg·h/g
Cmax ([3]; Stomach): 10.87 µg/g
Gd concentration in the tested tissues besides the kidneys ([3]; rats, biodistribution study, level to which it decreased, time not given): ≤ 1.0 µg/g
inhibition of OATP1B3 transporter activity (OATP1B3): no inhibition potential
average remaining percentage of intact MT218 ([4]; 1 h): 83.47%
average remaining percentage of intact MT218 ([4]; 3 h): 48.79%
average remaining percentage of intact MT218 ([4]; 6 h): 12.87%
average remaining percentage of intact MT218 ([4]; 28 h): 5.21%
average remaining percentage of intact MT218 ([4]; 48 h): 3.97%
enzymatic degradation half-life (t1/2) [4]: 2.63 h
remaining MT218 [5]: 50.6%
NOAEL (SD rats; repeated daily IV dose for 14 days): 0.46 mmol/kg/day
NOAEL (SD rats; single IV dose): 1.39 mmol/kg
accumulation ratio AUC0–24h (D14)/AUC0–24h (D1) of Gd (SD rats; female rats, high dose 1.39 mmol/kg/d IV): 1.22
accumulation ratio AUC0–24h (D14)/AUC0–24h (D1) of Gd (SD rats; female rats, low dose 0.15 mmol/kg/d IV): 1.41
accumulation ratio AUC0–24h (D14)/AUC0–24h (D1) of Gd (SD rats; female rats, medium dose 0.46 mmol/kg/d IV): 1.61
accumulation ratio AUC0–24h (D14)/AUC0–24h (D1) of Gd (SD rats; male rats, high dose 1.39 mmol/kg/d IV): 1.31
accumulation ratio AUC0–24h (D14)/AUC0–24h (D1) of Gd (SD rats; male rats, low dose 0.15 mmol/kg/d IV): 1.52
accumulation ratio AUC0–24h (D14)/AUC0–24h (D1) of Gd (SD rats; male rats, medium dose 0.46 mmol/kg/d IV): 1.49
mortality or moribundity (SD rats; rats, any dose group, up to 1.39 mmol/kg/d): no mortality or morbidity; also recorded: No mortality or moribundity
clinical observations (body weight, food consumption, temperature, ophthalmoscopy, hematology, coagulation, clinical chemistry, urinalysis) (SD rats; rats, any dose level): No MT218-related changes
pathological findings (SD rats; rats, low and medium repeated-dosing groups (0.15, 0.46 mmol/kg/d)): No such abnormality
pathological findings (SD rats; rats, single dose 1.39 mmol/kg): no MT218-related macroscopic and microscopic abnormality
remaining MT218 [6]: 41.0%
average remaining percentage of intact MT218 ([7]; 1 h): 89.19%
average remaining percentage of intact MT218 ([7]; 3 h): 71.45%
average remaining percentage of intact MT218 ([7]; 6 h): 47.81%
average remaining percentage of intact MT218 ([7]; 28 h): 11.23%
average remaining percentage of intact MT218 ([7]; 48 h): 5.38%
enzymatic degradation half-life (t1/2) [7]: 5.85 h
